Tested on: HEK-293T
Assay: Multiplex assay against HEK293T
Format: toxicity, cell-based
Conditions: human
Procedure, shortened: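 At seeding, live cells were stained with Hoechst33342, BioTracker Green Microtubule Cytoskeleton Dye, MitoTracker Red and Annexin V Alexa Fluor 680. After compound addition they were imaged on a CQ1 microscope at 37°C and 5% CO2, and CellPathfinder machine-learning gating sorted them into Hoechst high-intensity objects or normal cells, with normal cells further split into healthy, pyknosed or fragmented nuclei and pyknosed cells into mitotic or apoptotic. Tubulin, mitochondrial-mass and membrane-permeability phenotypes are given as per cents of cells with healthy nuclei.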

[1] = 12 h, 1 µM, compound concentration 1 uM, replicate 1
[2] = 12 h, 1 µM, compound concentration 1 uM, replicate 2
[3] = 12 h, 10 µM, compound concentration 10 uM, replicate 1
[4] = 12 h, 10 µM, compound concentration 10 uM, replicate 2
[5] = 24 h, 1 µM, compound concentration 1 uM, replicate 1
[6] = 24 h, 1 µM, compound concentration 1 uM, replicate 2
[7] = 24 h, 10 µM, compound concentration 10 uM, replicate 1
[8] = 24 h, 10 µM, compound concentration 10 uM, replicate 2
[9] = 48 h, 1 µM, compound concentration 1 uM, replicate 1
[10] = 48 h, 1 µM, compound concentration 1 uM, replicate 2
[11] = 48 h, 10 µM, compound concentration 10 uM, replicate 1
[12] = 48 h, 10 µM, compound concentration 10 uM, replicate 2

COc1ccc2c(c1OCc1ccccc1)C[C@@H](C(=O)O)N(C(=O)C(c1ccccc1)c1ccccc1)C2 [OLODANRIGAN]
Population Apoptotic (%) [1]: 39%
Population Fragmented Nuclei (%) [1]: 6%
Population Healthy Nuclei (%) [1]: 82%
Population Hoechst High Intensity Objects (%) [1]: 7%
Population Membrane Permeable-Phenotype (%) [1]: 0%
Population Mitochondria Different-Phenotype (%) [1]: 44%
Population Mitotic Cells (%) [1]: 60%
Population Normal (%) [1]: 92%
Population Pyknosed Nuclei (%) [1]: 11%
Population Tubulin-Different-Phenotype (%) [1]: 21%
Total Cell Count [1]: 419
Population Apoptotic (%) [2]: 43%
Population Fragmented Nuclei (%) [2]: 7%
Population Healthy Nuclei (%) [2]: 81%
Population Mitochondria Different-Phenotype (%) [2]: 48%
Population Mitotic Cells (%) [2]: 56%
Population Pyknosed Nuclei (%) [2]: 10%
Population Tubulin-Different-Phenotype (%) [2]: 17%
Total Cell Count [2]: 409
Population Apoptotic (%) [3]: 45%
Population Fragmented Nuclei (%) [3]: 6%
Population Healthy Nuclei (%) [3]: 81%
Population Hoechst High Intensity Objects (%) [3]: 6%
Population Membrane Permeable-Phenotype (%) [3]: 0%
Population Mitochondria Different-Phenotype (%) [3]: 42%
Population Mitotic Cells (%) [3]: 54%
Population Normal (%) [3]: 93%
Population Pyknosed Nuclei (%) [3]: 12%
Population Tubulin-Different-Phenotype (%) [3]: 35%
Total Cell Count [3]: 389
Population Apoptotic (%) [4]: 44%
Population Fragmented Nuclei (%) [4]: 4%
Population Healthy Nuclei (%) [4]: 83%
Population Hoechst High Intensity Objects (%) [4]: 3%
Population Mitochondria Different-Phenotype (%) [4]: 58%
Population Mitotic Cells (%) [4]: 55%
Population Normal (%) [4]: 96%
Population Tubulin-Different-Phenotype (%) [4]: 27%
Total Cell Count [4]: 368
Population Apoptotic (%) [5]: 46%
Population Fragmented Nuclei (%) [5]: 11%
Population Healthy Nuclei (%) [5]: 78%
Population Hoechst High Intensity Objects (%) [5]: 3%
Population Membrane Permeable-Phenotype (%) [5]: 0%
Population Mitochondria Different-Phenotype (%) [5]: 24%
Population Mitotic Cells (%) [5]: 53%
Population Normal (%) [5]: 96%
Population Pyknosed Nuclei (%) [5]: 10%
Population Tubulin-Different-Phenotype (%) [5]: 15%
Total Cell Count [5]: 614
Population Apoptotic (%) [6]: 19%
Population Fragmented Nuclei (%) [6]: 10%
Population Healthy Nuclei (%) [6]: 81%
Population Hoechst High Intensity Objects (%) [6]: 6%
Population Membrane Permeable-Phenotype (%) [6]: 1%
Population Mitochondria Different-Phenotype (%) [6]: 30%
Population Mitotic Cells (%) [6]: 80%
Population Normal (%) [6]: 93%
Population Pyknosed Nuclei (%) [6]: 8%
Population Tubulin-Different-Phenotype (%) [6]: 14%
Total Cell Count [6]: 521
Population Apoptotic (%) [7]: 40%
Population Fragmented Nuclei (%) [7]: 7%
Population Healthy Nuclei (%) [7]: 78%
Population Hoechst High Intensity Objects (%) [7]: 6%
Population Membrane Permeable-Phenotype (%) [7]: 0%
Population Mitochondria Different-Phenotype (%) [7]: 34%
Population Mitotic Cells (%) [7]: 59%
Population Normal (%) [7]: 93%
Population Pyknosed Nuclei (%) [7]: 13%
Population Tubulin-Different-Phenotype (%) [7]: 32%
Total Cell Count [7]: 456
Population Apoptotic (%) [8]: 43%
Population Fragmented Nuclei (%) [8]: 10%
Population Healthy Nuclei (%) [8]: 79%
Population Mitochondria Different-Phenotype (%) [8]: 57%
Population Mitotic Cells (%) [8]: 56%
Population Pyknosed Nuclei (%) [8]: 9%
Population Tubulin-Different-Phenotype (%) [8]: 28%
Total Cell Count [8]: 414
Population Apoptotic (%) [9]: 26%
Population Fragmented Nuclei (%) [9]: 13%
Population Healthy Nuclei (%) [9]: 80%
Population Hoechst High Intensity Objects (%) [9]: 2%
Population Membrane Permeable-Phenotype (%) [9]: 0%
Population Mitochondria Different-Phenotype (%) [9]: 15%
Population Mitotic Cells (%) [9]: 73%
Population Normal (%) [9]: 97%
Population Pyknosed Nuclei (%) [9]: 5%
Population Tubulin-Different-Phenotype (%) [9]: 11%
Total Cell Count [9]: 1083
Population Apoptotic (%) [10]: 22%
Population Fragmented Nuclei (%) [10]: 15%
Population Healthy Nuclei (%) [10]: 79%
Population Mitochondria Different-Phenotype (%) [10]: 18%
Population Mitotic Cells (%) [10]: 77%
Population Tubulin-Different-Phenotype (%) [10]: 10%
Total Cell Count [10]: 818
Population Apoptotic (%) [11]: 32%
Population Fragmented Nuclei (%) [11]: 12%
Population Healthy Nuclei (%) [11]: 78%
Population Hoechst High Intensity Objects (%) [11]: 5%
Population Membrane Permeable-Phenotype (%) [11]: 0%
Population Mitochondria Different-Phenotype (%) [11]: 22%
Population Mitotic Cells (%) [11]: 67%
Population Normal (%) [11]: 94%
Population Pyknosed Nuclei (%) [11]: 8%
Population Tubulin-Different-Phenotype (%) [11]: 15%
Total Cell Count [11]: 659
Population Apoptotic (%) [12]: 39%
Population Healthy Nuclei (%) [12]: 80%
Population Hoechst High Intensity Objects (%) [12]: 6%
Population Mitochondria Different-Phenotype (%) [12]: 32%
Population Mitotic Cells (%) [12]: 60%
Population Normal (%) [12]: 93%
Population Pyknosed Nuclei (%) [12]: 7%
Population Tubulin-Different-Phenotype (%) [12]: 18%
Total Cell Count [12]: 534
